Consider five molecules from ChEMBL document CHEMBL4308833, “A Thieno[2,3- d]pyrimidine Scaffold Is a Novel Negative Allosteric Modulator of the Dopamine D2 Receptor” (J Med Chem, 2018).

Each structure is given as a SMILES string.

For experiment [1], the target named is D(2) dopamine receptor (Homo sapiens) (UniProt P14416). As to the kind of experiment: Displacement of [3H]Raclopride from recombinant human D2L receptor expressed in Flp-In CHO cell membranes after 2 to 3 hrs by microbeta counting method. Summed up:
(§1)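 hD2LR FlpIn CHO membrane homogenate (15 µg protein) was co-incubated with 0.5 nM [3H]raclopride and test compound at 10^-3 to 10^-7 M (half-log dilutions from DMSO stock, in duplicate). Incubation was 2-3 h at 25 °C in HEPES buffer, pH 7.4. Nonspecific binding was defined with 10 µM haloperidol. Filtration was followed by scintillation counting. KB and cooperativity α were obtained from an allosteric ternary complex model.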
A general note: Loss of bound radioactivity is the signal in a displacement assay; it reports binding, not function.

The target is the same in experiment [2]. The experiment can be described thus: Displacement of [3H]Raclopride from recombinant human D2L receptor expressed in Flp-In CHO cell membranes assessed as co-operativity factor after 2 to 3 hrs by microbeta counting method. The procedure, abridged: as §1
For experiment [3] the target is unchanged. As to the kind of experiment: Negative allosteric modulation of recombinant human D2L receptor expressed in Flp-In CHO cells assessed as inhibition of dopamine-induced reduction in forskolin stimulated cAMP accumulation preincubated for 30 mins followed by forskolin stimulation and measured after 30 mins by BRET assay. It counts as functional, cell-based. A general note: cAMP levels reflect the balance of adenylyl cyclase and phosphodiesterase activity.

Experiment [4] has the same target. As to the kind of experiment: Negative allosteric modulation of recombinant human D2L receptor expressed in Flp-In CHO cells assessed as inhibition of dopamine-induced reduction in forskolin stimulated cAMP accumulation by measuring co-operativity factor preincubated for 30 mins followed by forskolin stimulation and measured after 30 mins by BRET assay. Type of experiment: functional, cell-based.

The target is the same in experiment [5]. As to the kind of experiment: Negative allosteric modulation of recombinant human D2L receptor expressed in Flp-In CHO cells assessed as inhibition of dopamine-induced reduction in forskolin stimulated cAMP accumulation by measuring modulation of dopamine efficacy preincubated for 30 mins followed by forskolin stimulation and measured after 30 mins by BRET assay. Type of experiment: functional, cell-based.

The target of experiment [6] is D(3) dopamine receptor (Homo sapiens) (UniProt P35462). The experiment can be described thus: Displacement of [3H]Raclopride from recombinant D3 receptor (unknown origin) expressed in Flp-In CHO cell membranes after 2 to 3 hrs by microbeta counting method. The procedure, abridged:
(§2)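 In FlpIn CHO membranes expressing hD3R, compound was tested for displacement of [3H]raclopride in equilibrium binding. Competition curves were fitted with an allosteric ternary complex model to give KB and the net cooperativity factor with [3H]raclopride. Data are at least three independent experiments in duplicate.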

The target is the same in experiment [7]. As to the kind of experiment: Displacement of [3H]Raclopride from recombinant D3 receptor (unknown origin) expressed in Flp-In CHO cell membranes assessed as co-operativity factor after 2 to 3 hrs by microbeta counting method. Summed up:
as §2

The species named for experiment [8] is Homo sapiens. The experiment can be described thus: Selectivity ratio of Kb for recombinant D3 receptor (unknown origin) expressed in Flp-In CHO cell membranes to Kb for recombinant human D2L receptor expressed in Flp-In CHO cell membranes. It counts as cell-based.
The target of experiment [9] is D(2) dopamine receptor (Homo sapiens) (UniProt P14416). As to the kind of experiment: Allosteric modulation of recombinant human D2L receptor expressed in Flp-In CHO cell membranes assessed as dissociation of [3H]Raclopride in presence of haloperidol after 2 to 3 hrs by microbeta counting method (reference value: 0.014 +/- 0.001 /min). Type of experiment: cell-based. The procedure, abridged: (§3)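 Membranes from FlpIn CHO cells stably expressing hD2LR were incubated with 0.5 nM [3H]raclopride for 60 min in HEPES/NaCl/MgCl2/EGTA/EDTA buffer, pH 7.4, at 25 °C. Dissociation was then started by adding 10 µM haloperidol, with or without modulator. Bound radioactivity was collected by filtration and scintillation counting. Curves were fitted for koff, and t1/2 = 0.6931/koff.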

Experiment [10] shares this target. As to the kind of experiment: Allosteric modulation of recombinant human D2L receptor expressed in Flp-In CHO cell membranes assessed as dissociation half life for [3H]Raclopride in presence of haloperidol after 2 to 3 hrs by microbeta counting method (reference value: 49.2 min). Type of experiment: cell-based. The procedure, abridged:
as §3

For experiment [11] the target is unchanged. The experiment can be described thus: Allosteric modulation of recombinant human D2L receptor expressed in Flp-In CHO cell membranes assessed as dissociation of [3H]Raclopride at 100 uM in presence of haloperidol after 2 to 3 hrs by microbeta counting method (reference value: 0.02 +/- 0.004 /min). Type of experiment: cell-based. The procedure, abridged:
as §3

The target is the same in experiment [12]. As to the kind of experiment: Allosteric modulation of recombinant human D2L receptor expressed in Flp-In CHO cell membranes assessed as dissociation half life for [3H]Raclopride at 100 uM in presence of haloperidol after 2 to 3 hrs by microbeta counting method (reference value: 34.2 min). It counts as cell-based. Summed up: as §3

D(2) dopamine receptor (Homo sapiens), sequence (P14416 whole entry): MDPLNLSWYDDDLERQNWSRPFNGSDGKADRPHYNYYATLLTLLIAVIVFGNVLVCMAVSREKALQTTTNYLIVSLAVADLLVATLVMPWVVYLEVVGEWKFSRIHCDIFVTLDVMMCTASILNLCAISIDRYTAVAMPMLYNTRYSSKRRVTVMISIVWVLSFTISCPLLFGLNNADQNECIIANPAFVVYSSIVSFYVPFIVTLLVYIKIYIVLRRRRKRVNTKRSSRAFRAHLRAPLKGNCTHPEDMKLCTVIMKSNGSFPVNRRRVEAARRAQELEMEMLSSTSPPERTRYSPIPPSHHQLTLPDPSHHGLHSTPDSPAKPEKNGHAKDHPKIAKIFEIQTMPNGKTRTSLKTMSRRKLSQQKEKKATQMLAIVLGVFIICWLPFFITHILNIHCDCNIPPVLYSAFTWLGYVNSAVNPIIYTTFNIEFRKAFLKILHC
D(3) dopamine receptor (Homo sapiens), sequence (P35462 whole entry): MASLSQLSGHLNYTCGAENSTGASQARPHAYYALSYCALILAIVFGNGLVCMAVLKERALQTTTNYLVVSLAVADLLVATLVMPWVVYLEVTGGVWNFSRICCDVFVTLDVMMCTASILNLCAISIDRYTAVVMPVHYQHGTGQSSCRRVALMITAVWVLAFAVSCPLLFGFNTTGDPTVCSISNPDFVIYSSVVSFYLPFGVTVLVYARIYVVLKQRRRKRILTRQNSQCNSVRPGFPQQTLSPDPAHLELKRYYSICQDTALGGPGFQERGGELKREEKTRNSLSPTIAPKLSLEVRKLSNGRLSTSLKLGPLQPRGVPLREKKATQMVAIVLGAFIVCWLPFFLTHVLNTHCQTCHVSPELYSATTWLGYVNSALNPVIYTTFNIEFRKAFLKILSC

As for `FC(F)(F)c1cccc(Nc2ncnc3sc4c(c23)CCCC4)c1`, the Kb turned out to be 31 µM in experiment [1], 25.4 µM in experiment [3] and 0.2 µM in experiment [6]. For the same molecule, the pKb (usually the negative decadic logarithm of the Kb, by convention in mol/L) turned out to be 4.51 in experiment [1], 4.6 in experiment [3] and 6.65 in experiment [6]. The figures for the Activity in experiment [2], in [5] and in [7] were 0.39, 0.1 and 0.06, respectively. In addition, the log(activity) in [2] is -0.41; in experiment [4] it was 0; in [5], -1.02; in experiment [7] it was -0.39. The Selectivity ratio in experiment [8] turned out to be 140.

Turning to `CCN(CC)c1nc(CN2CCOCC2)nc2sc3c(c12)CCCC3`, the results for the Kb in [1] and in experiment [3] were 6 µM and 0.662 µM, respectively. Further, the pKb in experiment [1] worked out at 5.22; in [3] it was 6.18; in experiment [6] it was 3.85. Also, the K in [9] was found to be 0.038 min⁻¹. In experiment [10], the T1/2 came out at 18.2 min. In addition, the Activity in experiment [2] came to 0.23; in experiment [4] it was 0.68; in experiment [5], 0.08. The log(activity) is -0.64 in [2], -0.17 in experiment [4] and -1.1 in [5]. The Selectivity ratio in experiment [8] turned out to be 23.

With `FC(F)(F)c1cccc(Nc2nc(CCCCN3CCOCC3)nc3sc4c(c23)CCCC4)c1`, the Kb came to 3.31 µM in [1] and 0.611 µM in experiment [3]. Moreover, the figures for the pKb in experiment [1], in experiment [3] and in experiment [6] were 5.48, 6.21 and 3.97, respectively. Besides, the Activity came out at 0.09 in [2], 0.19 in [4], 0.03 in experiment [5] and 0.2 in [7]. In addition, the log(activity) in experiment [2] was -1.03; in experiment [4], -0.72; in [5], -1.5; in [7], -0.69. Also, in [8], the Selectivity ratio worked out at 0.03.

As to `FC(F)(F)c1cccc(Nc2nc(CC3CCOCC3)nc3sc4c(c23)CCCC4)c1`, the Kb in experiment [1] amounted to 100 µM; in [3], 0.622 µM; in experiment [6], 52 µM. The pKb is 3.99 in experiment [1], 6.22 in [3] and 4.28 in experiment [6]. Besides, the Activity in experiment [2] was found to be 0.39; in [4], 0.13; in experiment [5], 0.23; in experiment [7], 0.37. Further, the log(activity) in [2] is -0.41; in experiment [4], -0.89; in experiment [5] it was -0.63; in [7] it was -0.44. Also, the Selectivity ratio in experiment [8] stood at 2.

With `FC(F)(F)c1cccc(Nc2nc(CN3CCOCC3)nc3sc4c(c23)CCCC4)c1`, the Kb in experiment [1] was determined as 16.6 µM; in experiment [3], 3.87 µM; in [6], 0.3 µM. Also, the values for the pKb in experiment [1], in experiment [3] and in experiment [6] were 4.78, 5.41 and 6.54, respectively. For the same molecule, in [11], the K is 0.038 min⁻¹. For the same molecule, in experiment [12], the T1/2 stood at 18.1 min. The log(activity) was 0 in experiment [4], -0.55 in [5] and -0.4 in [7]. The Activity amounted to 0.28 in [5] and 0.39 in experiment [7]. In [8], the Selectivity ratio amounted to 57.
